Sampled rows, rich in hits. Any-hit rate of the full collection: about 3.1%.
OX1R antag-1 – antagonists of human orexin 1 receptor (OX1R); OX1R-expressing cells, FRET antagonist read-out; hit rate 1.8% among 330,000; inhibition, % at 6.6 µM; in the data active means inhibition mostly above about 38%, no sharp cut-off; inactive means mostly below about 40%;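 further: 0% = agonist challenge alone and 100% = reference antagonist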
OX1R antag-2 – antagonists of human orexin 1 receptor | O43613 | CHO/OX1R cells, Fluo-8 calcium fluorescence, orexin A | inhibition, % at 5 µM | hit rate 0.43% among 330,000 | AID 434989;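 active means inhibition above its plate's threshold, mean inhibition of all tested compounds on the plate plus 3 SD, cut at about 37% in these data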;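 further: 0% = orexin A challenge wells and 100% = SB-334867-A antagonist wells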
GalR3 antag – human GalR3 antagonism | O60755 | HEK293 GalR3-CNG cAMP membrane potential fluorescence; galR3 body fused to GalR1 C-terminus | inhibition, % at 3 µM | hit rate 0.44% among 360,000 | AID 651719;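 active means inhibition above the screen-wide average plus 3 SD, cut at about 13% in these data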;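 further: forskolin and galanin both at EC90 stimulate the cells; cAMP rise reported by CNG channel membrane potential dye signal; 0% = forskolin plus galanin with DMSO and 100% = forskolin alone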
Target sequence (O60755 1-299 limits assumed): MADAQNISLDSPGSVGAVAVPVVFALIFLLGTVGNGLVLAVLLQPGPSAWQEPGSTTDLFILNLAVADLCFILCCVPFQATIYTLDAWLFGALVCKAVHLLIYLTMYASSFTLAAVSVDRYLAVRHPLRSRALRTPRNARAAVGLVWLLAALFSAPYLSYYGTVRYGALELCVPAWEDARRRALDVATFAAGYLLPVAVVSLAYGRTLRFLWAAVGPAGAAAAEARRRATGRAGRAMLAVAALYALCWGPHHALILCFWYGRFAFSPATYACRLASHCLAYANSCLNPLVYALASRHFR
CHO parental Ca – signal in parental CHO cells, OX1R antagonist counter-screen; parental CHO-K1, ATP-induced calcium, Fluo-8 fluorescence; inhibition, % at 5.6 µM; hit rate 0.63% among 330,000;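 active means inhibition above that plate's mean sample inhibition plus 3 SD, cut at about 26% in these data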;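 further: 0% = ATP-challenged DMSO wells and 100% = DMSO wells without ATP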
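Assay system: parental CHO cells; Read-out basis: percent inhibition of ATP-evoked calcium rise, normalized to controls; Benchmarks: ATP and no-ATP DMSO wells; Compound dosing: single nominal dose of 5.6 µM per compound; Signal: Fluo-8 calcium dye fluorescence; Also added: ATP as calcium-mobilizing challenge; Repeats: singlicate.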
GPR7 antagonist – blocks human GPR7 receptor signaling | P48145 | GPR7-expressing cells, fluorescence antagonist assay | inhibition, % at 4.4 µM | hit rate 1.1% among 290,000 | AID 1861; in the data active means inhibition above about 16%, passing the limit was not always enough;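 further: cells stimulated with the agonist NPW; 0% = agonist with vehicle and 100% = vehicle without agonist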
Target sequence (P48145 whole entry, looked up): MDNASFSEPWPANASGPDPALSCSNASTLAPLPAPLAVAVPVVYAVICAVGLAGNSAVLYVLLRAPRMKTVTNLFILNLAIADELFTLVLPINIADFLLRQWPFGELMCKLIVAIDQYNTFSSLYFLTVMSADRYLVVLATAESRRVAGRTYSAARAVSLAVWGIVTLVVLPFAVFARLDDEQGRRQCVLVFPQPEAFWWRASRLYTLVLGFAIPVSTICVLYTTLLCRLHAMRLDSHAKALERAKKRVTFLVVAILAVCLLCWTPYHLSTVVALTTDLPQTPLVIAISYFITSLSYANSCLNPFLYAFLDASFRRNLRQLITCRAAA
GPR7 antag cf – confirmation of human GPR7 antagonists; shares compounds with GPR7 antagonist; GPR7-expressing cells, calcium fluorescence antagonist mode; inhibition, % at 4.4 µM; hit rate 52% among 2,400; in the data active means inhibition above about 24%;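 further: stimulated with the GPR7 agonist NPW; 0% = agonist plus vehicle and 100% = vehicle alone without agonist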
MCHR1 antag – MCHR1 (human) antagonism in GPR7 counter-screen. shares compounds with GPR7 antagonist. AID 2148. inhibition, % at 4.4 µM. hit rate 62% among 2,400. MCHR1-expressing cells, fluorescence antagonist assay; in the data active means inhibition above about 22%;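 further: 0% = vehicle with agonist and 100% = vehicle without agonist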
The depositor's hits bear a star; nt = no result shown.

SMILES	OX1R antag-1	OX1R antag-2	GalR3 antag	CHO parental Ca	GPR7 antagonist	GPR7 antag cf	MCHR1 antag
O=C(Nc1cccc([N+](=O)[O-])c1)ONC1=NCCCCC1	17	-4	-3	0	-14	nt	nt
COc1ccc(CNCC(O)(c2ccc(Cl)cc2)c2ccc(Cl)cc2)cc1	9	-21	2	-16	31*	39*	56*
COc1ccc(-n2c(SCc3ccc(C#N)cc3)nnc2-c2ccccn2)cc1	18	-18	7	-12	-1	nt	nt
Cc1coc2cc3oc(=O)c(CCC(=O)NCCCN4CCOCC4)c(C)c3cc12	5	-14	-2	-11	43*	-9	-4
O=C(COC(=O)c1ccc([N+](=O)[O-])o1)NC1CCCC1	32	-1	0	-10	nt	nt	nt
CC1=CC2=NC(=O)/C(=C/c3coc4ccc(Cl)cc4c3=O)C(=N)N2O1	7	23	-6	39*	21*	28*	61*
C[C@H](CO)N1C[C@H](C)[C@H](CN(C)C(=O)Nc2ccccc2F)OCc2cnnn2CCCC1=O	nt	nt	-3	nt	nt	nt	nt
CCCCn1c(NS(=O)(=O)c2ccccc2)c(S(=O)(=O)c2ccc(C)cc2)c2nc3ccccc3nc21	19	-8	-1	-10	31*	35*	41*
CCOC(=O)N[C@H](C(=O)N1CCC[C@H]1C(=O)NCCc1ccccc1Cl)c1ccccc1	nt	nt	-4	nt	nt	nt	nt
COCCCN1C(=O)C(CC(=O)NC2CCCCC2)CC(C(=O)N2CCOCC2)=C1C (configuration not stated)	nt	nt	-6	nt	nt	nt	nt
CC(=O)N(C)C[C@@H]1Oc2ncc(C#Cc3ccc(F)cc3)cc2C(=O)N([C@@H](C)CO)C[C@H]1C	nt	nt	-7	nt	nt	nt	nt
O=C(NC1CCCCC1)c1ccc(S(=O)(=O)NCc2ccco2)cc1	12	-14	-2	-8	34*	22	25*
Cn1c(CNC(=O)Nc2cccc(Cl)c2)nnc1SCc1ccccc1	12	-1	-2	21	-7	nt	nt
Clc1cccc(CON/C=N/c2ncnc3sccc23)c1	82*	2	2	-9	37*	14	40*
COC(=O)[C@]12C[C@H](CC(=O)NCc3cccs3)C(=O)N(CCc3ccc(OC)c(OC)c3)C1=C[C@H](C(C)(C)C)O[C@@H]2C	nt	nt	3	nt	nt	nt	nt
O=C(Nc1ccc2ccccc2c1)C(c1ccccc1F)n1c(=O)c(-c2cc3ccccc3[nH]2)nc2ccccc21 (configuration not stated)	nt	nt	-3	nt	nt	nt	nt
N#Cc1nc(COc2ccc(F)cc2)oc1N1CCC(Cc2ccccc2)CC1	10	-31	-7	9	30*	48*	47*
CC#CCOCC1CNC(=O)O1 (configuration not stated)	nt	nt	-2	nt	nt	nt	nt
COc1cc(OC)c2c(=O)c3c(C(=O)O)c(O)ccc3oc2c1	nt	nt	-6	nt	nt	nt	nt
Cc1cc2c(cc1C)-n1nnnc1C(N1CCCC1)C(=O)N2 (configuration not stated)	nt	nt	-2	nt	nt	nt	nt
Cc1ccc(C(=O)OCC(=O)NC2CCCCC2)cc1S(=O)(=O)N1CCCCC1	5	-30	-5	-17	nt	nt	nt
COc1ccc(C(=O)c2sc(Nc3cccc(OC)c3)c(C(=O)Nc3cccc(C)c3C)c2N)cc1	1	29	-5	60*	79*	23	77*
CCCCNCC(O)(c1ccc(Cl)cc1)c1ccc(Cl)cc1	46	-14	-9	-22	27*	55*	64*
O=C(O)c1ccc(Nc2cccc(F)c2)c([N+](=O)[O-])c1	26	-4	-10	-5	7	nt	nt
O=S1(=O)CCN(CCc2ccccc2)CC1	nt	nt	-1	nt	nt	nt	nt
SMILES	OX1R antag-1	OX1R antag-2	GalR3 antag	CHO parental Ca	GPR7 antagonist	GPR7 antag cf	MCHR1 antag
Cc1nnc(N/N=C/c2cccc(C(F)(F)F)c2)n1N	22	-1	-7	-9	-9	nt	nt
CN1CCC(NC(=O)c2cc(-c3cccc(Br)c3)nc3ccccc23)CC1	12	-1	-2	-17	42*	37*	32*
Nc1ccc2c(Cl)cc(Cl)cc2c1	nt	nt	0	nt	nt	nt	nt
CCCCC(O)(CCCC)C(=O)NN(C(=O)OCC)c1ccccc1	16	-11	-3	-12	32*	35*	27*
O=C(Nc1cccc(F)c1)Nc1nnc([C@@H]2O[C@H](CO)[C@@H](O)[C@H]2O)s1	nt	nt	-7	nt	nt	nt	nt
CCCCNC1c2ccccc2C(=O)N1Cc1ccccc1 (configuration not stated)	-6	-11	-12	-11	28*	18	9
Cn1c(=O)c(NCCO)c2c3c(cccc31)C(=O)c1ccccc1-2	74	103*	1	96*	61*	60*	82*
O=C(c1cccs1)N1CCN(c2ccc([N+](=O)[O-])cc2F)CC1	22	-17	-6	-7	5	nt	nt
C[C@@H](C(=O)NCCc1ccccc1)N1C(=O)N2CCc3c([nH]c4ccccc34)[C@@]2(C)C1=O	15	-22	-4	-17	24*	16	27*
COc1ccc(C)cc1NC(=O)c1ccc(N(C)S(C)(=O)=O)cc1	16	-15	-2	-14	31*	7	16
COc1cc(C)ccc1Oc1ncnc(N)c1[N+](=O)[O-]	14	-11	-8	3	51*	-6	-6
O=[N+]([O-])c1cccc(-c2nc3ccccc3s/c2=N/O)c1	24	12	-13	-1	31	45*	40*
Cc1cccc(N2CCN(S(=O)(=O)c3ccc4c(c3)CC(C)N4C(=O)C3CC3)CC2)c1C (configuration not stated)	10	-12	1	-9	28*	29*	44*
O=[N+]([O-])c1ccc(-c2csc3[n+]2CCS3)cc1	74*	-20	-2	-13	29*	-1	14
CN(Cc1ccccn1)C(=O)CC1C(=O)NCCN1Cc1cccc(Oc2ccccc2)c1 (configuration not stated)	14	-23	-1	-18	26*	-6	5
O=C(N[C@H](C(=O)N1CCC[C@H]1C(=O)NCCc1ccccc1Cl)C1CCCCC1)c1cccs1	nt	nt	-8	nt	nt	nt	nt
COc1cccc(NC(=O)c2cnsn2)c1	9	-1	nt	-5	25*	5	3
Cc1c(OCC(=O)N(C)c2ccccc2)ccc2c3c(c(=O)oc12)CCC3	3	-21	-10	-18	11	nt	nt
CCCCN(C)CC(O)Cn1cc(/C=C/C(=O)c2ccc(OCC)cc2)c2ccccc21 (configuration not stated)	0	-24	nt	13	32*	36*	55*
COC(=O)[C@@]1(Cc2ccc(F)cc2)[C@H]2c3cc(C(=O)N(C)C)n(Cc4ccccc4)c3C[C@H]2CN1C(=O)c1ccccc1	38	-29	-7	-18	nt	nt	18
CC(C)NC(=O)NC(=O)CSc1nnc(COc2ccccc2F)n1C(C)C1CC2CCC1C2 (configuration not stated)	0	5	nt	70*	32*	28*	54*
COc1ccc(N=C2SCC(c3ccc([N+](=O)[O-])cc3)=NN2CCO)cc1	5	-3	-6	-18	32*	28*	40*

Assay outcomes as filed in PubChem.
